Assays:
[1] = Intrinsic clearance in mouse liver microsomes at 1 uM preincubated for 5 mins followed by NADPH addition and measured upto 60 mins by LC-MS analysis; format: ADME, Microsome; conditions: read-out: CLH
In short: (§1)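 Human or mouse liver microsomes, final 1 mg/mL in 0.05 M phosphate buffer pH 7.4; compound final 1 μM, preincubated 37 °C 5 min, started with 1 mM NADPH; sampled at 0, 5, 15, 30, 60 min, methanol quench, −20 °C 1 h, centrifuged, supernatant by LC–MS.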

[2] = Intrinsic clearance in human liver microsomes at 1 uM preincubated for 5 mins followed by NADPH addition and measured upto 60 mins by LC-MS analysis; format: ADME, Microsome; conditions: read-out: CLH; in short: as §1
[3] = Intrinsic clearance in rat liver microsomes at 1 uM preincubated for 5 mins followed by NADPH addition and measured upto 60 mins by LC-MS analysis; format: ADME, Microsome; conditions: time 65 min, read-out: CLH
Hepatitis B virus = assay: Antiviral activity against HBV infected in human HepG2-NTCP cells assessed as reduction in HBeAg secretion cells inoculated with virus for 4 hrs at room temperature and 37 degree C for 24 hrs followed inoculum changed with PMM medium for every 2 days until day 5 post infection by ELISA; format: functional, organism-based
[4] = molecular target: T1, Hepatic sodium/bile acid cotransporter (Homo sapiens, UniProt Q14973); assay: Inhibition of human NTCP expressed in human HepG2 cells assessed as decrease in NTCP surface expression at 2 uM incubated for 2 hrs by DAPI staining based analysis; format: cell-based; conditions: hepg2, 2 h
T1 sequence (Q14973 whole entry): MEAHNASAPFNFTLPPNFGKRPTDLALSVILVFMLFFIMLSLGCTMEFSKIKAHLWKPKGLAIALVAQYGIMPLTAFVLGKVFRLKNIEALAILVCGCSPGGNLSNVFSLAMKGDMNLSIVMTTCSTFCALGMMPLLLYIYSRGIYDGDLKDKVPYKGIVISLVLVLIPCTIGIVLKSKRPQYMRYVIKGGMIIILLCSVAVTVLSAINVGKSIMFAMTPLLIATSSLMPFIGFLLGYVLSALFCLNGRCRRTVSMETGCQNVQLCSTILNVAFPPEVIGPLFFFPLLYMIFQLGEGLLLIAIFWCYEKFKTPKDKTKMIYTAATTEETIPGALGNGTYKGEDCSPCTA
In short: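 HepG2-NTCP cells treated 2 h with DMSO, compound or TLCA at 2 μM, then immunostained for NTCP to assess cell-surface distribution.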

In the case of `CC[C@@H]1NC(=O)[C@H]([C@@H]2O[C@@H](Sc3cccc(OCc4ccc(F)cc4)c3)C[C@H]2C)N(C)C(=O)[C@H](C(C)C)N(C)C(=O)[C@H](CC(C)C)N(C)C(=O)[C@H](CC(C)C)N(C)C(=O)[C@@H](C)NC(=O)[C@H](C)NC(=O)[C@H](CC(C)C)N(C)C(=O)[C@H](C(C)C)NC(=O)[C@H](CC(C)C)N(C)C(=O)CN(C)C1=O`, the microsomal CLint at 1 µM [1] is reported as 0.3 µL/min/mg, the microsomal CLint at 1 µM [2] is reported as 7.7 µL/min/mg and the microsomal CLint at 1 µM [3] is reported as 2 µL/min/mg. It also gave an IC50 (Hepatitis B virus) of 206 nM.
For `CC[C@@H]1NC(=O)[C@H]([C@@H]2O[C@@H](Sc3cccc(NCc4ccccc4)c3)C[C@H]2C)N(C)C(=O)[C@H](C(C)C)N(C)C(=O)[C@H](CC(C)C)N(C)C(=O)[C@H](CC(C)C)N(C)C(=O)[C@@H](C)NC(=O)[C@H](C)NC(=O)[C@H](CC(C)C)N(C)C(=O)[C@H](C(C)C)NC(=O)[C@H](CC(C)C)N(C)C(=O)CN(C)C1=O`, the microsomal CLint at 1 µM [1] was 2.1 µL/min/mg, the microsomal CLint at 1 µM [2] was 6.1 µL/min/mg and the microsomal CLint at 1 µM [3] was 1.4 µL/min/mg. It also gave an IC50 (Hepatitis B virus) of 171 nM.
With `CCOc1cccc(S[C@H]2C[C@@H](C)[C@H]([C@H]3C(=O)N[C@@H](CC)C(=O)N(C)CC(=O)N(C)[C@@H](CC(C)C)C(=O)N[C@@H](C(C)C)C(=O)N(C)[C@@H](CC(C)C)C(=O)N[C@@H](C)C(=O)N[C@H](C)C(=O)N(C)[C@@H](CC(C)C)C(=O)N(C)[C@@H](CC(C)C)C(=O)N(C)[C@@H](C(C)C)C(=O)N3C)O2)c1` the microsomal CLint at 1 µM [1] was 4 µL/min/mg, the microsomal CLint at 1 µM [2] was 18.5 µL/min/mg and the microsomal CLint at 1 µM [3] was 2.3 µL/min/mg. The IC50 (Hepatitis B virus) was 181 nM.
For `C[C@H](CCC(=O)NCCS(=O)(=O)O)[C@H]1CC[C@H]2[C@@H]3CC[C@@H]4C[C@H](O)CC[C@]4(C)[C@H]3CC[C@]12C` [TAUROLITHOCHOLIC ACID], the “inhibition (INH)” value [4] was “Active”.
Work on `CC[C@@H]1NC(=O)[C@H]([C@@H]2O[C@@H](Sc3cc(OC)cc(OC)c3)C[C@H]2C)N(C)C(=O)[C@H](C(C)C)N(C)C(=O)[C@H](CC(C)C)N(C)C(=O)[C@H](CC(C)C)N(C)C(=O)[C@@H](C)NC(=O)[C@H](C)NC(=O)[C@H](CC(C)C)N(C)C(=O)[C@H](C(C)C)NC(=O)[C@H](CC(C)C)N(C)C(=O)CN(C)C1=O` yielded a microsomal CLint at 1 µM [1] of 5.5 µL/min/mg, a microsomal CLint at 1 µM [2] of 10.2 µL/min/mg and a microsomal CLint at 1 µM [3] of 0.7 µL/min/mg. For the same molecule, the IC50 (Hepatitis B virus) was 117 nM.
